Results from ChEMBL document CHEMBL1121644, “N-(aminophenyl)oxamic acids and esters as potent, orally active antiallergy agents” (1981).
The source made the active and inactive calls. The rule behind the calls is not given here.

Key:
Rattus norvegicus [1] = assay: Antiallergic property in passive cutaneous anaphylaxis (PCA) test in rats upon oral administration; format: functional
Method in brief: (§1)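 Male Sprague-Dawley rats (200 g) were sensitized id on the shaved back with 0.05 mL of a 1:100 dilution of rat anti-ovalbumin IgE serum. After 48 h they were challenged iv with 1.0 mL of 0.8% ovalbumin containing 5 mg Evans blue, and killed 40 min later. Wheal area (mm²) was taken as the longest diameter times its perpendicular. ED50 is the dose halving wheal size versus control, from regression over at least four log-spaced doses with five rats per dose.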

Rattus norvegicus [2] = assay: Antiallergic property in passive cutaneous anaphylaxis (PCA) test in rats upon intraperitoneal administration; format: functional; settings: for ED50: ip; method in brief: as §1
Rattus norvegicus [3] = assay: Percent inhibition using passive cutaneous anaphylaxis (PCA assay) in rat at 1 mg/kg upon oral administration; format: functional
Method in brief: (§2)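 Rats (male Sprague-Dawley, 200 g) were passively sensitized id with 0.05 mL of 1:100 IgE antiserum raised against ovalbumin. After a 48-h latency they were challenged iv with 0.8% ovalbumin (1.0 mL) plus 5 mg Evans blue. Skin was reflected 40 min later and stained wheals measured as longest diameter × perpendicular (mm²). Results are percent inhibition of wheal size versus control.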

Rattus norvegicus [4] = assay: Antiallergic property in passive cutaneous anaphylaxis (PCA) test in rats upon intraperitoneal administration; NA=Not active at 100 mg/kg; format: functional, organism-based; design: dose 100 mg/kg; method in brief: as §1
Rattus norvegicus [5] = assay: Percent inhibition of wheal size in passive cutaneous anaphylaxis (PCA) test at 50 mg/kg upon intraperitoneal administration; format: functional; settings: ip; method in brief: as §2
Rattus norvegicus [6] = assay: Percent inhibition of wheal size in passive cutaneous anaphylaxis (PCA) test at 50 mg/kg (administered orally); format: functional; settings: po; method in brief: as §2
Rattus norvegicus [7] = assay: Antiallergic property in passive cutaneous anaphylaxis (PCA) test in rats upon oral administration; NA=Not active at 100 mg/kg; format: functional, organism-based; design: dose 100 mg/kg; method in brief: as §1
Rattus norvegicus [8] = assay: Percent inhibition of wheal size in passive cutaneous anaphylaxis (PCA) test at 50 mg/kg upon oral administration; format: functional; method in brief: as §2

SMILES	ED50 (Rattus norvegicus [1]) [mg/kg]	ED50 (Rattus norvegicus [2]) [mg/kg]	further results
CCOC(=O)C(=O)Nc1cccc(C(=O)OC)c1C#N	0.8	1.2	
CCCNc1cccc(NC(=O)C(=O)OCC)c1C#N	0.7	0.5	
CNc1cccc(NC(=O)C(=O)[O-])c1C#N.[Na+]	0.07		inhibition in vivo at 1 mg/kg (Rattus norvegicus [3]): 96%
CCOC(=O)C(=O)Nc1cccc(S(C)(=O)=O)c1C#N			ED50 (Rattus norvegicus [4]): inactive
CCOC(=O)C(=O)Nc1cc(N(C)C)ccc1C#N	> 100	1.9	
CCN(C)c1cccc(NC(=O)C(=O)O)c1C#N			inhibition in vivo at 1 mg/kg (Rattus norvegicus [3]): 56.3%
CCOC(=O)C(=O)Nc1cccc(N2CCOCC2)c1C#N	6.3	1.2	
CCOC(=O)C(=O)Nc1cccc(N(C)C)c1C#N	4.2	0.2	
CN(C)c1cccc(NC(=O)C(=O)O)c1C#N			inhibition in vivo at 1 mg/kg (Rattus norvegicus [3]): 54.7%
CCCCNc1cccc(NC(=O)C(=O)[O-])c1C#N.[Na+]			% inhibition at 1 mg/kg (Rattus norvegicus [3]): 93.5%
Cc1cccc(NC(=O)C(=O)O)c1C#N			inhibition in vivo at 1 mg/kg (Rattus norvegicus [3]): 32.3%
CCCCCOc1cccc(NC(=O)C(=O)OCC)c1C#N			Inhibition (Rattus norvegicus [2]): 25%
CCOC(=O)C(=O)Nc1cccc(NC)c1C#N	0.1	0.2	
CCOC(=O)C(=O)Nc1cccc(N)c1C#N	0.07	0.05	
CCOC(=O)C(=O)Nc1c(C#N)cccc1N(C)C			ED50 (Rattus norvegicus [4]): inactive
CCOC(=O)C(=O)Nc1cccc(N2CCN(C)CC2)c1C#N.Cl	10.3	0.04	
CCOC(=O)C(=O)Nc1ccc(N(C)C)cc1C#N	2.4	1	
CCOC(=O)C(=O)Nc1cccc(NC(C)=O)c1C#N			inhibition in vivo at 50 mg/kg (Rattus norvegicus [5]): 91%; inhibition in vivo at 50 mg/kg (Rattus norvegicus [6]): 91%
CCOC(=O)C(=O)Nc1cccc(N(CC)CC)c1C#N	0.9	0.7	
CCOC(=O)C(=O)Nc1ccccc1C#N	2.9	0.4	
CCOC(=O)C(=O)Nc1cccc(OC(C)C)c1C#N	1	2	
CCOC(=O)C(=O)Nc1ccc(C(F)(F)F)c(N2CCOCC2)c1C#N	> 100	0.1	
CCNc1cccc(NC(=O)C(=O)OCC)c1C#N	0.03	0.03	

SMILES	ED50 (Rattus norvegicus [1]) [mg/kg]	ED50 (Rattus norvegicus [2]) [mg/kg]	further results
CCOC(=O)C(=O)Nc1ccc(N)cc1C#N	8.8	1	
CCOC(=O)C(=O)Nc1cccc(F)c1C#N	59	1.2	
COC(=O)c1cccc(NC(=O)C(=O)O)c1C#N			inhibition in vivo at 1 mg/kg (Rattus norvegicus [3]): 24.5%
CCOC(=O)C(=O)Nc1ccc([N+](=O)[O-])cc1C#N			inhibition in vivo at 50 mg/kg (Rattus norvegicus [5]): 33%
CCCCNc1cccc(NC(=O)C(=O)OCC)c1C#N	0.3	0.3	
CCOC(=O)C(=O)Nc1cccc(N2CCCCC2)c1C#N		2.2	ED50 (Rattus norvegicus [7]): inactive
N#Cc1c(N)cccc1NC(=O)C(=O)O			inhibition in vivo at 1 mg/kg (Rattus norvegicus [3]): 21.2%
CCOC(=O)C(=O)Nc1cccc(N2CCCC2)c1C#N			inhibition in vivo at 50 mg/kg (Rattus norvegicus [5]): 83%; inhibition in vivo at 50 mg/kg (Rattus norvegicus [8]): 83%
CCOC(=O)C(=O)Nc1cccc(OC)c1C#N	55.5	5.3	
CCNc1cccc(NC(=O)C(=O)O)c1C#N			inhibition in vivo at 1 mg/kg (Rattus norvegicus [3]): 58.9%
CCOC(=O)C(=O)Nc1cccc(Br)c1C#N			ED50 (Rattus norvegicus [4]): inactive
CCN(CC)c1cccc(NC(=O)C(=O)O)c1C#N			inhibition in vivo at 1 mg/kg (Rattus norvegicus [3]): 99.2%
CCOC(=O)C(=O)Nc1cccc(N(C)CC)c1C#N	0.5	0.3	
O=C([O-])c1cc(=O)c2c(OCC(O)COc3cccc4oc(C(=O)[O-])cc(=O)c34)cccc2o1.[Na+].[Na+] [CROMOLYN SODIUM]		8	ED50 (Rattus norvegicus [7]): inactive
CCCNc1cccc(NC(=O)C(=O)[O-])c1C#N.[Na+]			% inhibition at 1 mg/kg (Rattus norvegicus [3]): 83.1%
CC(C)Oc1cccc(NC(=O)C(=O)O)c1C#N			inhibition in vivo at 1 mg/kg (Rattus norvegicus [3]): 75.1%
CCOC(=O)C(=O)Nc1cccc(N(C)C(C)C)c1C#N	1.2	0.3	
CCOC(=O)C(=O)Nc1cccc(Cl)c1C#N			inhibition in vivo at 50 mg/kg (Rattus norvegicus [5]): 56%
CCOC(=O)C(=O)Nc1cccc(C(C)C)c1C#N			ED50 (Rattus norvegicus [4]): inactive; inhibition in vivo at 50 mg/kg (Rattus norvegicus [8]): 18%
N#Cc1c(NC(=O)C(=O)O)cccc1N1CCOCC1			inhibition in vivo at 1 mg/kg (Rattus norvegicus [3]): 14.1%
CCOC(=O)C(=O)Nc1cccc([N+](=O)[O-])c1C#N	82	0.4	
CCOC(=O)C(=O)Nc1cccc(C)c1C#N	4.6	5.3	
